From article PMC9391279 (Cell chemical biology, 2022)

Legend:
BRD4 in MDA-MB-231 cells [1] = molecular target: T1, BRD4 in MDA-MB-231 cells (Homo sapiens, UniProt O60885); test: TR-FRET BRD4 quantification, 96-well plate format; assay type: cell-based, H. sapiens; conditions: MDA-MB-231, 30 min to 10 h, 96-well no wash-out
BRD4 in MCF7 cells [2] = molecular target: T2, BRD4 in MCF7 cells (Homo sapiens, UniProt O60885); test: BRD4 degradation rescue experiments, MCF7; assay type: cell-based, H. sapiens; conditions: for Rescue of CS-JQ1-induced BRD4 degradation by co-treatment: MCF7, co-treatment with CS-JQ1, 5 h; for Rescue of dBET6-induced BRD4 degradation by co-treatment: MCF7, co-treatment with dBET6, 5 h
BRD4 in MDA-MB-231 cells [3] = molecular target: T1, BRD4 in MDA-MB-231 cells; test: BRD4 degradation rescue experiments, MDA-MB-231; assay type: cell-based, H. sapiens; conditions: for Rescue of CS-JQ1-induced BRD4 degradation by co-treatment: MDA-MB-231, co-treatment with CS-JQ1, 5 h; for Rescue of dBET6-induced BRD4 degradation by co-treatment: MDA-MB-231, co-treatment with dBET6, 5 h
Keap1-BTB domain = Keap1-BTB domain (Homo sapiens, UniProt Q14145); test: TR-FRET ligand displacement assay, Keap1-BTB domain; assay type: binding
Keap1-Kelch domain = Keap1-Kelch domain (Homo sapiens, UniProt Q14145); test: TR-FRET ligand displacement assay, Keap1-Kelch domain; assay type: binding
[4] = tested on: full-length Keap1 and individual BRD4 bromodomains; assay type: biochemical; conditions: BRD4(BD1) or BRD4(BD2)
BRD4 in MCF7 cells [5] = molecular target: T2, BRD4 in MCF7 cells; test: TR-FRET BRD4 quantification, 24-well plate format, MCF7; assay type: cell-based, H. sapiens; conditions: MCF7, 5 h treatment, 1 h washout
BRD4 in MDA-MB-231 cells [6] = molecular target: T1, BRD4 in MDA-MB-231 cells; test: TR-FRET BRD4 quantification, 24-well plate format, MDA-MB-231; assay type: cell-based, H. sapiens; conditions: MDA-MB-231, 5 h treatment, 1 h washout
BRD4 in MDA-MB-231 cells [7] = molecular target: T1, BRD4 in MDA-MB-231 cells; test: BRD4 ubiquitination by immunoprecipitation / Western blot; assay type: cell-based, H. sapiens; conditions: MDA-MB-231, 5 h
BRD4 = test: TR-FRET ligand displacement assays with recombinant BRD4; assay type: binding, human; conditions: Figure 4B
Summary of the method: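 Tracer displacement of JQ1-FITC (20 nM) from 4 nM GST-BRD4(BD1) or GST-BRD4(BD2) with 4 nM CoraFluor-1 anti-GST VHH, in HEPES/NaCl/BSA/Tween buffer, pH 7.5. Endogenous BRD4 was tested in clarified MCF7 lysate at 0.8 mg/mL total protein. Floor was a 10 μM reference inhibitor; ceiling was no inhibitor. Four-parameter IC50 fits were converted to KD,app by Cheng-Prusoff using tracer KD,app.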

BRD4(BD1) = conditions: read-out: KD,BD1, ref Faivre et al., 2020; cited from earlier work
BRD4(BD2) = conditions: read-out: KD,BD2, ref Faivre et al., 2020; cited from earlier work

Keap1-BTB domain, sequence (Q14145 whole entry, the tested form may be a part): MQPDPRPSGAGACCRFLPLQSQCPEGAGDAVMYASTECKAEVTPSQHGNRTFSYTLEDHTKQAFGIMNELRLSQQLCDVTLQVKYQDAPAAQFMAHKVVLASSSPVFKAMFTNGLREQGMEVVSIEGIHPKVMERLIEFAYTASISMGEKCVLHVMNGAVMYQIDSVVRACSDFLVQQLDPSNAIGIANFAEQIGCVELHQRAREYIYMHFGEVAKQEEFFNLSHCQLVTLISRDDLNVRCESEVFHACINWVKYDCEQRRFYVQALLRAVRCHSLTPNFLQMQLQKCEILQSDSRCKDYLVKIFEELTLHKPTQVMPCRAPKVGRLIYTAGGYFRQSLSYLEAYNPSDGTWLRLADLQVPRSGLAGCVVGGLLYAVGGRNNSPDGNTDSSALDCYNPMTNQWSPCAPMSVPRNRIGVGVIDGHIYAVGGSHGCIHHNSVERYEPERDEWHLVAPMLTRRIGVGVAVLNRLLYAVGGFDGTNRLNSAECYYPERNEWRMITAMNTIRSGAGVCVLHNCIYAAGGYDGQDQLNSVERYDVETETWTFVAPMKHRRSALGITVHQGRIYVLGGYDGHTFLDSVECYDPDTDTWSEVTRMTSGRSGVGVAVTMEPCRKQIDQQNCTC
Keap1-Kelch domain, sequence (Q14145 whole entry, the tested form may be a part): as above

Row | SMILES | Rescue of CS-JQ1-induced BRD4 degradation by co-treatment (BRD4 in MCF7 cells [2]) | Rescue of dBET6-induced BRD4 degradation by co-treatment (BRD4 in MCF7 cells [2]) | Rescue of CS-JQ1-induced BRD4 degradation by co-treatment (BRD4 in MDA-MB-231 cells [3]) | Rescue of dBET6-induced BRD4 degradation by co-treatment (BRD4 in MDA-MB-231 cells [3]) | further results
1 | Cc1ncsc1-c1ccc(CNC(=O)[C@@H]2C[C@@H](O)CN2C(=O)[C@@H](NC(=O)COCCOCCOCCNC(=O)C[C@@H]2N=C(c3ccc(Cl)cc3)c3c(sc(C)c3C)-n3c(C)nnc32)C(C)(C)C)cc1 [MZ1] |  |  |  |  | BRD4 degradation kinetics (in words) (BRD4 in MDA-MB-231 cells [1]): slightly slower degradation kinetics
2 | COC(=O)[C@]12CCC(C)(C)C[C@H]1[C@H]1C(=O)C=C3[C@@]4(C)C=C(C#N)C(=O)C(C)(C)[C@@H]4CC[C@@]3(C)[C@]1(C)CC2 [CDDO-Me, bardoxolone methyl] |  |  | not altered |  | Kd (Keap1-BTB domain): 24 nM
3 | CC1=C(O)C(=O)C=C2C1=CC=C1[C@@]2(C)CC[C@@]2(C)[C@@H]3C[C@](C)(C(=O)NCCCOCCOCCOCCCNC(=O)CC4N=C(c5ccc(Cl)cc5)c5c(sc(C)c5C)-n5c(C)nnc54)CC[C@]3(C)CC[C@]12C (stereo partly drawn) [CS-JQ1, (2R,4aS,6aS,12bR,14aS,14bR)-N-(1-(4-(4-chlorophenyl)-2,3,9-trimethyl-6H-thieno[3,2-f][1,2,4]triazolo[4,3-a][1,4]diazepin-6-yl)-2-oxo-7,10,13-trioxa-3-azahexadecan-16-yl)-10-hydroxy-2,4a,6a,9,12b,14a-hexamethyl-11-oxo-1,2,3,4,4a,5,6,6a,11,12b,13,14,14a,14b-tetradecahydropicene-2-carboxamide] |  |  |  |  | Affinity for the Keap1 BTB domain (in words) (Keap1-BTB domain; compared with celastrol): slightly improved affinity; Binding to the Keap1 Kelch domain (in words) (Keap1-Kelch domain): lost the ability to bind; Ternary complex formation between full-length Keap1 and individual BRD4 bromodomains [4]: could induce ternary complex formation; BRD4 degradation kinetics (in words) (BRD4 in MDA-MB-231 cells [1]): slightly slower kinetics; BRD4 level by TR-FRET after treatment (in words) (BRD4 in MCF7 cells [5]): dose-dependent and efficient degradation of BRD4; BRD4 level by TR-FRET after treatment (in words) (BRD4 in MDA-MB-231 cells [6]): dose-dependent and efficient degradation of BRD4; Induction of BRD4 ubiquitination (BRD4 in MDA-MB-231 cells [7]): induce BRD4 ubiquitination; Target engagement with BRD4 (in words) (BRD4): validated target engagement with BRD4
4 | CCS(=O)(=O)Nc1ccc(Oc2ccc(F)cc2F)c(-c2cn(C)c(=O)c3[nH]ccc23)c1 [ABBV-075, ABBV-075 (Mivebresib)] |  |  |  |  | Kd (BRD4(BD1)): 13.8 nM; Kd (BRD4(BD2)): 2.5 nM
5 | Nc1cccc2c1C(=O)N(C1CCC(=O)NC1=O)C2=O (stereo not drawn) [pomalidomide] |  | attenuated |  | attenuated | 
6 | CC(C)C[C@H](NC(=O)[C@H](Cc1ccccc1)NC(=O)c1cnccn1)B(O)O [bortezomib] |  | attenuated |  | attenuated | 
7 | CC1=C(O)C(=O)C=C2C1=CC=C1[C@@]2(C)CC[C@@]2(C)[C@@H]3C[C@](C)(C(=O)O)CC[C@]3(C)CC[C@]12C [CS, celastrol] | reduced CS-JQ1 degradation efficiency |  | reduced CS-JQ1 degradation efficiency |  | 

Now from value to compound, other results behind:

Row | Rescue of CS-JQ1-induced BRD4 degradation by co-treatment (BRD4 in MCF7 cells [2]) | Rescue of dBET6-induced BRD4 degradation by co-treatment (BRD4 in MCF7 cells [2]) | Rescue of CS-JQ1-induced BRD4 degradation by co-treatment (BRD4 in MDA-MB-231 cells [3]) | Rescue of dBET6-induced BRD4 degradation by co-treatment (BRD4 in MDA-MB-231 cells [3]) | SMILES | further results
8 | restored BRD4 levels | attenuated | restored BRD4 levels | attenuated | NS(=O)(=O)OC[C@H]1C[C@@H](Nc2ccnc3cc(-c4cccc(SC(F)(F)F)c4)nn23)[C@H](O)[C@@H]1O [MLN7243] | 
9 | restored BRD4 levels | attenuated | restored BRD4 levels | attenuated | NS(=O)(=O)OC[C@@H]1C[C@@H](n2ccc3c(N[C@H]4CCc5ccccc54)ncnc32)C[C@@H]1O [MLN4924] | 
